High-throughput results from PubChem BioAssay.
T cruzi growth-1: inhibitors of T. cruzi proliferation; T. cruzi beta-gal in NIH3T3, GalScreen luminescence, 90 h; inhibition, % at 8.34 µM; 77,000 tested, 5.9% active; AID 624255;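 active = mean inhibition above about 93%, with at least 55% of replicates each passing it, limit read from the data, passing the limit was not always enough; inconclusive = only one of those two conditions holds; inactive = neither condition holds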
KDM4C inh: KDM4C (human) demethylase inhibition; AID 720574; GST-KDM4C 2-372, H3K9me3 peptide, LANCE TR-FRET; Q9H3R0; inhibition, % at 12.5 µM; 96,000 tested, 0.15% active;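 active = mean replicate inhibition above about 25%, with at least 55% of replicates also reaching it, limit read from the data, passing the limit was not always enough; inconclusive = only one of those two conditions met; inactive = neither condition met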
Target sequence (Q9H3R0 2-372 limits assumed): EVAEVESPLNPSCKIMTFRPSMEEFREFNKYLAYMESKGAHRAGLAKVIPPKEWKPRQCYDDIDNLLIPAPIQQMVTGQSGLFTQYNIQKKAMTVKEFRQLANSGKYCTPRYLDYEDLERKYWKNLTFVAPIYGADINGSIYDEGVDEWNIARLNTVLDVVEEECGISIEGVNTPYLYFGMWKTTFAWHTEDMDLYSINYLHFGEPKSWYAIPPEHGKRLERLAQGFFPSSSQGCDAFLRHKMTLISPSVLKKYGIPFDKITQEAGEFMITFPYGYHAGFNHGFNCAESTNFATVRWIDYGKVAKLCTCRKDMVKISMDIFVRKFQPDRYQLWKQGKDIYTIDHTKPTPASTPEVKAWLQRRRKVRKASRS
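Test system: N-terminal GST-fused human GASC-1 (KDM4C) fragment, residues 2-372; quantity: GASC-1 enzyme at 10 nM final in reaction; dosing: single dose; schedule: 30 min demethylation and 1 h detection at room temperature; signal: LANCE TR-FRET, excitation 340 nm, emissions 618 and 671 nm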
IDH1 mut inh: blocks human IDH1 R132H reductase activity; diaphorase/resazurin fluorescence, 60 min; inhibition, % at 10 µM; 70,000 tested, 0.18% active; in the data active = inhibition above about 34%; inconclusive = no clear call, values can overlap the other calls; inactive = below about 11%
T cruzi growth-2: inhibitors of T. cruzi proliferation; shares compounds with T cruzi growth-1; AID 651739; 5,600 tested, 72% active; inhibition, % at 8.35 µM; T. cruzi beta-gal in NIH3T3, GalScreen luminescence, 90 h;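 active = mean replicate inhibition above about 95% and at least 55% of replicates individually reaching it, limit read from the data; inconclusive = only one of the two criteria is met; inactive = neither criterion is met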
T cruzi growth-3: Trypanosoma cruzi proliferation inhibition. shares compounds with T cruzi growth-1. T. cruzi beta-gal in NIH3T3, GalScreen luminescence, 90 h. inhibition, % at 2.09 µM. 5,600 tested, 21% active. AID 651740;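 active = mean inhibition above about 95%, with at least 55% of replicates also reaching it, limit read from the data; inconclusive = meets just one of the two conditions; inactive = meets neither condition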
3T3 cytotox: NIH/3T3 (mouse) viability loss. shares compounds with T cruzi growth-1. NIH/3T3 viability, CellTiter-Glo ATP luminescence, 90 h. cytotoxicity (signal decrease), % at 8.35 µM. 5,600 tested, 14% active;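 active = mean signal decrease across replicates above about 35% based on untreated-well scatter, with enough replicates individually passing, limit read from the data; inconclusive = no rule stated though some were filed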
NIH3T3 tox 2: kills mouse NIH/3T3 fibroblasts | inhibition, % at 24.9 µM | 5,600 tested, 56% active | shares compounds with T cruzi growth-1 | AID 651744 | NIH/3T3 viability, CellTiter-Glo ATP luminescence, 90 h;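 active = mean loss of cell viability signal at or above a set limit, and enough replicates individually reaching it; inconclusive = meets only the mean limit or only the replicate share; inactive = meets neither condition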
Large screens that a line does not name were inactive (follow-up assays come after a bar, where shown); ! = not active in a repeat. This is one part of a sample in which hits are shown more often than they occur.

O=C(c1ccccn1)N1CC[C@@H]2[C@H](CO)Nc3ccc(-c4ccccc4F)cc3[C@@H]21	none (no result: IDH1 mut inh)
CN(C)c1ccc2c(c1)[C@H]1C[C@H](CC(=O)NCc3ccc(Oc4ccccc4)cc3)O[C@H](CO)[C@H]1O2	T cruzi growth-1 135 | T cruzi growth-2 inactive | T cruzi growth-3 inactive | 3T3 cytotox inactive | NIH3T3 tox 2 56
COCC(=O)N1CCCCN2[C@H](C1)[C@@H](c1ccc(-c3cccc(C)c3)cc1)[C@@H]2CO	none (no result: IDH1 mut inh)
C[C@H]1CN([C@@H](C)CO)C(=O)c2cccc(N(C)C)c2O[C@H]1CN(C)Cc1ccc(C(F)(F)F)cc1	none
Nc1ncnc(NCCN2CCOCC2)c1[N+](=O)[O-]	none (no result: T cruzi growth-1, KDM4C inh)
O=S(=O)(c1ccccc1F)N1CC[C@@H]2[C@@H](CO)Nc3ccc(-c4ccccc4F)cc3[C@@H]21	none (no result: IDH1 mut inh)
Cc1ccc(-c2ccc([C@H]3[C@H]4CN(S(=O)(=O)c5cccc(C)c5)CCCCN4[C@H]3CO)cc2)cc1	none (no result: KDM4C inh, IDH1 mut inh)
CN(C)c1ccc2c(c1)[C@@H]1C[C@H](CC(=O)NCc3ccc(Oc4ccccc4)cc3)O[C@H](CO)[C@@H]1O2	T cruzi growth-1 122 | T cruzi growth-2 inactive | T cruzi growth-3 inactive | 3T3 cytotox inactive | NIH3T3 tox 2 inconclusive
C/C=C/c1ccc([C@@H]2[C@H](CO)N(CC3CC3)C23CN(C(=O)COC)C3)cc1	none (no result: T cruzi growth-1, IDH1 mut inh)
COc1ccc(/C=N/NC(=O)c2ccc(C(=O)NO)cc2)cc1O	none (no result: T cruzi growth-1, KDM4C inh)
CCCNC(=O)N1[C@H](CO)[C@@H](c2ccc(C3=CCCCC3)cc2)[C@@H]1C#N	T cruzi growth-1 105 (no result: IDH1 mut inh) | T cruzi growth-2 inactive | T cruzi growth-3 inactive | 3T3 cytotox inactive | NIH3T3 tox 2 inactive
C[C@H]1CN([C@@H](C)CO)C(=O)c2cc(C#Cc3cccc(F)c3)cnc2O[C@@H]1CN(C)C(=O)C1CCCCC1	T cruzi growth-1 114 (no result: IDH1 mut inh) | T cruzi growth-2 113 | T cruzi growth-3 inactive | 3T3 cytotox inactive | NIH3T3 tox 2 76
O=C(N[C@@H]1CC[C@@H](CCNS(=O)(=O)c2cccc(Cl)c2)O[C@H]1CO)c1ccc(F)cc1	none (no result: KDM4C inh)
O=C(C[C@@H]1C[C@H]2c3cc(NC(=O)NC4CCCC4)ccc3O[C@H]2[C@@H](CO)O1)NCc1ccc(Oc2ccccc2)cc1	none (no result: T cruzi growth-1)
C[C@H](CO)N1C[C@H](C)[C@H](CN(C)S(=O)(=O)c2ccc(F)cc2)Oc2ncc(C#Cc3ccccc3)cc2C1=O	T cruzi growth-1 106.3 | T cruzi growth-2 inconclusive | T cruzi growth-3 inactive | 3T3 cytotox inactive | NIH3T3 tox 2 28.1
CC1CCN(S(=O)(=O)c2cn(CC(=O)N(C)Cc3ccccc3)c(=O)c3ccccc23)CC1	none (no result: T cruzi growth-1, KDM4C inh)
CC(=O)N1CCCCN2[C@H](CO)[C@H](c3ccc(-c4ccc(C)cc4)cc3)[C@@H]2C1	T cruzi growth-1 117 (no result: IDH1 mut inh) | T cruzi growth-2 98 | T cruzi growth-3 inactive | 3T3 cytotox 44 | NIH3T3 tox 2 34
COCC(=O)Nc1ccc2c(c1)OC[C@@H](C)N(C(=O)COC)C[C@@H](C)[C@@H](OC)CN(C)C2=O	KDM4C inh inconclusive (no result: T cruzi growth-1)
Cc1ccc(NC(=O)c2[nH]c3c(c2C)C(=O)CC(c2ccc(C(C)(C)C)cc2)C3)cc1C (stereo unspecified)	none (no result: T cruzi growth-1, KDM4C inh)
CCOC(=O)c1c(NC(=O)C(C)Oc2ccc3c(C)cc(=O)oc3c2)sc2c1CCCC2 (stereo unspecified)	none (no result: T cruzi growth-1, KDM4C inh)
C[C@@H]1CCCCO[C@@H](CN(C)C(=O)Nc2ccc3c(c2)OCO3)[C@@H](C)CN([C@H](C)CO)C(=O)c2cc(N(C)C)ccc2O1	T cruzi growth-1 96! | T cruzi growth-2 inactive | T cruzi growth-3 inactive | 3T3 cytotox inactive | NIH3T3 tox 2 inactive
C[C@@H]1CN([C@H](C)CO)C(=O)c2cccc(NC(=O)C3CCOCC3)c2O[C@@H]1CN(C)Cc1ccc(C(=O)Nc2ccccc2N)cc1	none (no result: IDH1 mut inh)
C[C@H](CO)N1C[C@H](C)[C@H](CN(C)C(=O)Nc2ccccc2)Oc2cc(C#Cc3ccccc3)ccc2S1(=O)=O	T cruzi growth-1 118 | T cruzi growth-2 107 | T cruzi growth-3 inactive | 3T3 cytotox inactive | NIH3T3 tox 2 inactive
O=C(c1ccccn1)N1CC2(C1)[C@H](c1ccccc1)[C@H](CO)N2Cc1ccc(Cl)cc1	none (no result: T cruzi growth-1, IDH1 mut inh)
C[C@H]1CCCCO[C@@H](CN(C)C(=O)Nc2ccc(F)cc2)[C@@H](C)CN([C@@H](C)CO)C(=O)c2cc(NC(=O)C3CCCCC3)ccc2O1	none
C/C=C/c1ccc2c(c1)O[C@H](CN(C)Cc1ccncc1)[C@@H](C)CN([C@@H](C)CO)S2(=O)=O	T cruzi growth-1 109 | T cruzi growth-2 109 | T cruzi growth-3 102 | 3T3 cytotox inactive | NIH3T3 tox 2 28
COc1ccc(NC(=O)Nc2ccc3c(c2)C(=O)N([C@@H](C)CO)C[C@@H](C)[C@H](CN(C)C(=O)Cc2ccccc2)OCCCC[C@H](C)O3)cc1	none (no result: IDH1 mut inh)
CCOC(=O)c1c(NC(=O)COc2ccc(Cl)cc2C)sc2c1CCC2	none (no result: T cruzi growth-1, KDM4C inh)
CN(C)CC#Cc1ccc([C@H]2[C@@H](CO)N3CCCCN(C(=O)C4CC4)C[C@@H]23)cc1	none (no result: KDM4C inh, IDH1 mut inh)
COc1ccc(S(=O)(=O)N(C)CC(=O)NC2CCCCC2)cc1C	none (no result: T cruzi growth-1, KDM4C inh)
O=C(c1ccccn1)N1C[C@@H]2[C@H](c3ccccc31)[C@@H](CO)N2C(=O)CC1CC1	none (no result: IDH1 mut inh)
C[C@@H]1CN([C@H](C)CO)C(=O)c2cc(-c3ccccc3)cnc2O[C@@H]1CN(C)C(=O)Cc1cccnc1	none (no result: IDH1 mut inh)
COc1ccc(-c2cnc3c(c2)C(=O)N([C@H](C)CO)C[C@@H](C)[C@@H](CN(C)Cc2ccc(C(=O)O)cc2)O3)cc1	none
C[C@@H]1CN([C@@H](C)CO)C(=O)c2cc(-c3ccc(F)cc3)cnc2O[C@@H]1CN(C)C(=O)Nc1ccc(F)cc1	none
C[C@@H]1CN([C@H](C)CO)C(=O)Cc2cc(NS(C)(=O)=O)ccc2O[C@H]1CN(C)Cc1ccc(C(F)(F)F)cc1	none
C[C@H](CO)N1C[C@H](C)[C@@H](CN(C)Cc2ccc3c(c2)OCO3)Oc2c(NC(=O)c3ccncc3)cccc2C1=O	T cruzi growth-1 99.1 | T cruzi growth-2 104.3 | T cruzi growth-3 inactive | 3T3 cytotox inactive | NIH3T3 tox 2 34.6
CO[C@H]1CN(C)C(=O)c2ccc(NC(=O)CC(F)(F)F)cc2OC[C@H](C)N(S(=O)(=O)c2cn(C)cn2)C[C@H]1C	none
CC(=O)Nc1ccc(C(=O)CSc2nc(-c3ccccc3)cs2)cc1	none (no result: T cruzi growth-1, KDM4C inh)
